From ChEMBL document CHEMBL2346534, “Design, synthesis and in vitro anti-proliferative activity of 4,6-quinazolinediamines as potent EGFR-TK inhibitors” (Eur J Med Chem, 2013)

Key:
COLO 205 = test: Cytotoxicity against human COLO205 cells assessed as cell growth at 10^-5 M after 48 hrs by SRB assay; assay type: functional; conditions: COLO 205, 48 h, read-out: Activity
Procedure, shortened: (§1)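 NCI 60 single-dose screen at 10^-5 M. Cells in RPMI 1640 with 5% FBS and 2 mM L-glutamine, preincubated 24 h at 37 °C/5% CO2. Drug from DMSO stock, then 48 h exposure. TCA fixation, SRB staining, absorbance at 515 nm. Result given as percent growth of treated cells relative to untreated control.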

M14 = test: Cytotoxicity against human M14 cells assessed as cell growth at 10^-5 M after 48 hrs by SRB assay; assay type: functional; conditions: M14, 48 h, read-out: Activity; procedure, shortened: as §1
SN12C = test: Cytotoxicity against human SN12C cells assessed as cell growth at 10^-5 M after 48 hrs by SRB assay; assay type: functional; conditions: read-out: Activity
Procedure, shortened: (§2)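 NCI 60-panel single-dose primary screen at 10^-5 M. Cells are grown in RPMI 1640 with 5% FBS and 2 mM L-glutamine and preincubated 24 h at 37 °C. Drug exposure is 48 h. Cells are TCA-fixed, stained with SRB and absorbance is read at 515 nm. Results are reported as percent growth of treated cells versus untreated controls, corrected using time-zero plates.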

SNB-75 = test: Cytotoxicity against human SNB75 cells assessed as cell growth at 10^-5 M after 48 hrs by SRB assay; assay type: functional; conditions: SNB-75, 48 h, read-out: Activity; procedure, shortened: as §2
SF-295 = test: Cytotoxicity against human SF295 cells assessed as cell growth at 10^-5 M after 48 hrs by SRB assay; assay type: functional; conditions: SF-295, 48 h, read-out: Activity; procedure, shortened: as §2
SF-268 = test: Cytotoxicity against human SF268 cells assessed as cell growth at 10^-5 M after 48 hrs by SRB assay; assay type: functional; conditions: SF-268, 48 h, read-out: Activity; procedure, shortened: as §2
UACC-62 = test: Cytotoxicity against human UACC62 cells assessed as cell growth at 10^-5 M after 48 hrs by SRB assay; assay type: functional; conditions: UACC-62, 48 h, read-out: Activity
Procedure, shortened: (§3)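 NCI primary single-dose screen at 10^-5 M. Cells grown in RPMI 1640 with 5% FBS and 2 mM L-glutamine, given 24 h before drug addition, then 48 h exposure at 37 °C, 5% CO2. Cells TCA-fixed, stained with SRB, read at 515 nm. Reported as percent growth of treated cells relative to untreated controls.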

HOP-62 = test: Cytotoxicity against human HOP62 cells assessed as cell growth at 10^-5 M after 48 hrs by SRB assay; assay type: functional; conditions: HOP-62, 48 h, read-out: Activity; procedure, shortened: as §1
UACC-257 = test: Cytotoxicity against human UACC257 cells assessed as cell growth at 10^-5 M after 48 hrs by SRB assay; assay type: functional; conditions: UACC-257, 48 h, read-out: Activity; procedure, shortened: as §3
HT-29 = test: Cytotoxicity against human HT-29 cells assessed as cell growth at 10^-5 M after 48 hrs by SRB assay; assay type: functional; conditions: HT-29, 48 h, read-out: Activity; procedure, shortened: as §1
KM12 = test: Cytotoxicity against human KM12 cells assessed as cell growth at 10^-5 M after 48 hrs by SRB assay; assay type: functional; conditions: KM12, 48 h, read-out: Activity; procedure, shortened: as §1
RPMI-8226 = test: Cytotoxicity against human RPMI8226 cells assessed as cell growth at 10^-5 M after 48 hrs by SRB assay; assay type: functional; conditions: RPMI-8226, 48 h, read-out: Activity; procedure, shortened: as §2
RXF 393 = test: Cytotoxicity against human RXF393 cells assessed as cell growth at 10^-5 M after 48 hrs by SRB assay; assay type: functional; conditions: RXF 393, 48 h, read-out: Activity; procedure, shortened: as §2
NCI-H23 = test: Cytotoxicity against human NCI-H23 cells assessed as cell growth at 10^-5 M after 48 hrs by SRB assay; assay type: functional; conditions: NCI-H23, 48 h, read-out: Activity; procedure, shortened: as §2
NCI-H460 = test: Cytotoxicity against human NCI-H460 cells assessed as cell growth at 10^-5 M after 48 hrs by SRB assay; assay type: functional; conditions: NCI-H460, 48 h, read-out: Activity; procedure, shortened: as §2
CCRF-CEM = test: Cytotoxicity against human CCRF-CEM cells assessed as cell growth at 10^-5 M after 48 hrs by SRB assay; assay type: functional; conditions: read-out: Activity; procedure, shortened: as §1
OVCAR-8 = test: Cytotoxicity against human OVCAR8 cells assessed as cell growth at 10^-5 M after 48 hrs by SRB assay; assay type: functional; conditions: OVCAR-8, 48 h, read-out: Activity; procedure, shortened: as §2
SF-539 = test: Cytotoxicity against human SF539 cells assessed as cell growth at 10^-5 M after 48 hrs by SRB assay; assay type: functional; conditions: SF-539, 48 h, read-out: Activity; procedure, shortened: as §2
MDA-MB-435 = test: Cytotoxicity against human MDA-MB-435 cells assessed as cell growth at 10^-5 M after 48 hrs by SRB assay; assay type: functional; conditions: MDA-MB-435, 48 h, read-out: Activity; procedure, shortened: as §1
HCT-116 = test: Cytotoxicity against human HCT116 cells assessed as cell growth at 10^-5 M after 48 hrs by SRB assay; assay type: functional; conditions: HCT-116, 48 h, read-out: Activity; procedure, shortened: as §1
PC-3 = test: Cytotoxicity against human PC3 cells assessed as cell growth at 10^-5 M after 48 hrs by SRB assay; assay type: functional; conditions: PC-3, 48 h, read-out: Activity; procedure, shortened: as §2
DU-145 = test: Cytotoxicity against human DU145 cells assessed as cell growth at 10^-5 M after 48 hrs by SRB assay; assay type: functional; conditions: DU-145, 48 h, read-out: Activity; procedure, shortened: as §1
K562 = test: Cytotoxicity against human K562 cells assessed as cell growth at 10^-5 M after 48 hrs by SRB assay; assay type: functional; conditions: K562, 48 h, read-out: Activity; procedure, shortened: as §1
BT-549 = test: Cytotoxicity against human BT549 cells assessed as cell growth at 10^-5 M after 48 hrs by SRB assay; assay type: functional; conditions: BT-549, 48 h, read-out: Activity; procedure, shortened: as §1
NCI-H522 = test: Cytotoxicity against human NCI-H522 cells assessed as cell growth at 10^-5 M after 48 hrs by SRB assay; assay type: functional; conditions: NCI-H522, 48 h, read-out: Activity; procedure, shortened: as §2
NCI-H322M = test: Cytotoxicity against human NCI-H322M cells assessed as cell growth at 10^-5 M after 48 hrs by SRB assay; assay type: functional; conditions: read-out: Activity; procedure, shortened: as §2
MCF7 = test: Cytotoxicity against human MCF7 cells assessed as cell growth at 10^-5 M after 48 hrs by SRB assay; assay type: functional; conditions: MCF7, 48 h, read-out: Activity; procedure, shortened: as §1
CAKI-1 = test: Cytotoxicity against human Caki1 cells assessed as cell growth at 10^-5 M after 48 hrs by SRB assay; assay type: functional; conditions: CAKI-1, 48 h, read-out: Activity; procedure, shortened: as §1
T47D = test: Cytotoxicity against human T47D cells assessed as cell growth at 10^-5 M after 48 hrs by SRB assay; assay type: functional; conditions: read-out: Activity; procedure, shortened: as §3
IGROV-1 = test: Cytotoxicity against human IGROV1 cells assessed as cell growth at 10^-5 M after 48 hrs by SRB assay; assay type: functional; conditions: IGROV-1, 48 h, read-out: Activity; procedure, shortened: as §1
SK-OV-3 = test: Cytotoxicity against human SKOV3 cells assessed as cell growth at 10^-5 M after 48 hrs by SRB assay; assay type: functional; conditions: SK-OV-3, 48 h, read-out: Activity; procedure, shortened: as §2
[1] = target: Epidermal growth factor receptor (Homo sapiens, UniProt P00533); conditions: at 10 µM;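 also: EGFR tyrosine kinase activity on a poly(Glu,Tyr) substrate, read out by Kinase-Glo Plus luminescence after a 40 min reaction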
Epidermal growth factor receptor, sequence (P00533 whole entry): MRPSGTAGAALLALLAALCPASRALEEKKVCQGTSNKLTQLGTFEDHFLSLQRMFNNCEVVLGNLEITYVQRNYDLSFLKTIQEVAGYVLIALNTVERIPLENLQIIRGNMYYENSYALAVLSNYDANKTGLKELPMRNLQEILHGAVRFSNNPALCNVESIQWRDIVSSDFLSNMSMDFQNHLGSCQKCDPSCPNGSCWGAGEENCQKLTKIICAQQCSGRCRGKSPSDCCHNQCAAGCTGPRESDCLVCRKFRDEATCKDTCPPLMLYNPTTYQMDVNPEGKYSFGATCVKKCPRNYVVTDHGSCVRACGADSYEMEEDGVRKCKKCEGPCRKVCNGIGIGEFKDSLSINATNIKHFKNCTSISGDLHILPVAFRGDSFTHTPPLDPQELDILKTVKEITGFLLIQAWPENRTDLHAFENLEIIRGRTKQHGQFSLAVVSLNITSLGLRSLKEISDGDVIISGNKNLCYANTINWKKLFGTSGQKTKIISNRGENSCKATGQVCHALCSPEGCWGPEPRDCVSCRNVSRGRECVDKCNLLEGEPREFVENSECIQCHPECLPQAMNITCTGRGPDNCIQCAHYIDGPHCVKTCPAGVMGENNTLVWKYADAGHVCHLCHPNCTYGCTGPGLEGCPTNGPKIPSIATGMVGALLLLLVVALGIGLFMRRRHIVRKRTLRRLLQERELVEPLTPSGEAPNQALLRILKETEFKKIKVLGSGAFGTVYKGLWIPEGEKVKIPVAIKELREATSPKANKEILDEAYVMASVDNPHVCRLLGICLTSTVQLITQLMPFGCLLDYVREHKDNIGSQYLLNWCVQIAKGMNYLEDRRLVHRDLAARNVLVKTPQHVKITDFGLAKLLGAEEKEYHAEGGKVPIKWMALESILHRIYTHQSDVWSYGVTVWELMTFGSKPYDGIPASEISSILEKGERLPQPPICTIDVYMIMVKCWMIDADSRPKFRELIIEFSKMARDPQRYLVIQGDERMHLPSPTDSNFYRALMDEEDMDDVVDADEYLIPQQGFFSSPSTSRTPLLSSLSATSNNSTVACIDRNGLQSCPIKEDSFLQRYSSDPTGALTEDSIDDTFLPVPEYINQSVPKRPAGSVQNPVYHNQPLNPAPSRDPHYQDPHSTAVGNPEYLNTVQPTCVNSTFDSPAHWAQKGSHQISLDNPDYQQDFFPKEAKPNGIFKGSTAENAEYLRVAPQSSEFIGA

Compound | growth at 10 µM (COLO 205) | growth at 10 µM (M14) | growth at 10 µM (SN12C) | growth at 10 µM (SNB-75) | growth at 10 µM (SF-295) | growth at 10 µM (SF-268) | growth at 10 µM (UACC-62) | growth at 10 µM (HOP-62) | growth at 10 µM (UACC-257) | growth at 10 µM (HT-29) | growth at 10 µM (KM12) | growth at 10 µM (RPMI-8226) | growth at 10 µM (RXF 393) | growth at 10 µM (NCI-H23) | growth at 10 µM (NCI-H460) | growth at 10 µM (CCRF-CEM) | growth at 10 µM (OVCAR-8) | growth at 10 µM (SF-539) | growth at 10 µM (MDA-MB-435) | growth at 10 µM (HCT-116) | other results
NC(=O)Nc1ccc2ncnc(Nc3cccc(O)c3)c2c1 | 94.7% | 102% | 94.9% | 102% | 98.1% | 85.4% | 105% | 92.8% | 99.8% | 106% | 96.1% | 112% | 111% | 100% | 108% | 108% | 98.9% | 109% | 101% | 109% | growth at 10 µM (PC-3): 102%; growth at 10 µM (DU-145): 90.4%; growth at 10 µM (K562): 103%; growth at 10 µM (BT-549): 108%; growth at 10 µM (NCI-H522): 102%; growth at 10 µM (NCI-H322M): 83.5%; growth at 10 µM (MCF7): 97.3%; growth at 10 µM (CAKI-1): 84.8%; growth at 10 µM (T47D): 76.6%; growth at 10 µM (IGROV-1): 107%; growth at 10 µM (SK-OV-3): 87.5%; inhibition [1]: 100%
C#Cc1cccc(Nc2ncnc3ccc(N/C=C(\C#N)C(=O)OCC)cc23)c1 | 104% | 114% | 97.1% | 92.5% | 95.6% | 94.4% | 104% | 99.9% | 99.8% | 98% | 98.1% | 101% | 92.9% | 98.2% | 100% | 103% | 94.8% | 97.8% | 92% | 103% | growth at 10 µM (PC-3): 91.4%; growth at 10 µM (DU-145): 69.9%; growth at 10 µM (K562): 96.4%; growth at 10 µM (BT-549): 99.6%; growth at 10 µM (NCI-H522): 86.3%; growth at 10 µM (NCI-H322M): 52.3%; growth at 10 µM (MCF7): 96.8%; growth at 10 µM (CAKI-1): 56.1%; growth at 10 µM (T47D): 73.4%; growth at 10 µM (IGROV-1): 77.4%; growth at 10 µM (SK-OV-3): 97%; inhibition [1]: 95%
